Measurements: ChEMBL document CHEMBL4513216, “Probing the Open Global Health Chemical Diversity Library for Multistage-Active Starting Points for Next-Generation Antimalarials” (ACS Infect Dis, 2020)

Experiment: Toxicity liver stage against HepG2, at 10uM
Type: cell-based
Parameters: test concentration 10 uM, cell line HepG2-A16-CD81EGFP
Settings: human, HepG2-A16-CD81EGFP cells; read-out: INHIBITION
How it was run: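 Uninfected HepG2-A16-CD81EGFP cells, 3 × 10^3 per well, 1536-well, plated on prespotted compound at 10 μM final, parasite-free screening media added to match infected plates; puromycin 10 μM positive, DMSO 0.5% negative; run in parallel with 48 h PbLuc assay at 37 °C, 5% CO2; viability by CellTiter-Glo luminescence, normalized to controls.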

Row | Structure (SMILES) | cytotoxicity at 10 µM
1 | Cc1nccc(C(=O)N2CCCC2c2c(C)nn(C)c2C)n1 (stereo not given) | -2.42%
2 | CC(C)OCc1noc(C2CCOC2)n1 (stereo not given) | 1.19%
3 | Cc1csc(N2CCN(CC(=O)Nc3cc(C)nn3C)CC2C)n1 (stereo not given) | -10.2%
4 | Cc1cnc(NC(=O)N2CCOCC2)s1 | -1.14%
5 | CCn1ccc(C(=O)Nc2ccc3c(c2)C(C)(C)C(=O)N3C)n1 | 12.2%
6 | CN(C)C(=O)C1CCCN1c1ncnc2ccsc12 (stereo not given) | 4.04%
7 | CC(C)N(C)C(=O)c1ccc(CNc2ncc(C#N)cc2Cl)cc1 | 15.9%
8 | CCOc1cccc(C(=O)Nc2ccncc2)c1 | 8.59%
9 | CSCCC(NC(=O)c1ccc2ccccc2n1)C(=O)O (stereo not given) | -3.09%
10 | CN1[C@H](CN2CCCC2)C[C@@H]2CN(C(=O)Cc3ccsc3)CC[C@@H]21 | -3.45%
11 | Cc1cc(NC(=O)N2CCN(C)CC2C)n(CCC#N)n1 (stereo not given) | 2.35%
12 | CC(=O)N1CCN(C[C@H]2CC[C@@H](Cc3ccc4c(c3)OCO4)O2)CC1 | -7.9%
13 | Cc1csc(CCCNC(C)CC(=O)Nc2cccc(C)c2C)n1 (stereo not given) | 5.76%
14 | O=c1cc(Cn2cncn2)nc2n1CCCN(Cc1ccsc1)C2 | -0.123%
15 | Cc1cc(C(=O)Nc2n[nH]c(C3CC3)n2)c2c(C)nn(C)c2n1 | 0.583%
16 | CCOCC(=O)N(Cc1ccccn1)Cc1ccccc1C | 3.21%
17 | Cn1cc(-c2ncnc3c2CCN(C(=O)c2cnccn2)CC3)cn1 | 6.93%
18 | COc1cccc(CC(=O)N2CCN(c3cccc(C)c3)C(C)C2)c1 (stereo not given) | 8.63%
19 | Cc1csc(C2CCCCN2C(=O)CN(C)Cc2ccccc2)n1 (stereo not given) | 2.62%
20 | O=S(=O)(c1ccccc1Cl)N1CCc2nc(C3CCNCC3)ncc2C1 | 14.2%
21 | NCCCC(=O)NCC1(O)CCCN(c2ccnc3cccnc23)C1 (stereo not given) | 3.71%
22 | CCn1cc(-c2nn3c(C(C)C)nnc3s2)c(C)n1 | -14.6%

Row | Structure (SMILES) | cytotoxicity at 10 µM
23 | c1cnnc(N2CCCC2CNCc2cnc(N3CCCC3)nc2)c1 (stereo not given) | 7.96%
24 | Fc1cccnc1Oc1cc(F)c(CN2CCCC2)c(F)c1 | -7.32%
25 | COCCOCC(=O)NC1CCN(c2ccccn2)CC1 | -0.555%
26 | c1ccc(Oc2cc(CNCC3CNc4ccnn4C3)ccn2)cc1 (stereo not given) | 3.1%
27 | O=C(Nc1cnccn1)[C@@H]1COC[C@H]2CN(C3CCCC3)C[C@H]21 | -21.9%
28 | Cn1ccnc1CN1CCN2C[C@H](Oc3ccccc3)C[C@H]2C1 | 7.14%
29 | O=C(c1cc[nH]n1)N1CCC(c2nccn2Cc2ccncc2)CC1 | 0.216%
30 | O=C(COc1ccccc1)NCC1CCN(Cc2ccsc2)CC1 | -4.59%
31 | COc1ccc2c(c1)CCCN(C(C)C(=O)NC(C)C)C2 (stereo not given) | 9.56%
32 | O=S(=O)(N1CCCCC1)N1CCc2nc(C3CCNCC3)ncc2C1 | -4.15%
33 | Nc1cc2c(nn1)CCN(C(=O)Cc1ccc3c(c1)CCCC3)C2 | 0.696%
34 | c1ccc(Cn2cc3c(n2)C(COCC2CC2)OCC3)nc1 (stereo not given) | -6.63%
35 | CCCN1C[C@@H]2CC[C@H]1CN(C(=O)Cc1c(C)[nH]c(CC)nc1=O)C2 | -0.529%
36 | CN(C)C(=O)CN(C)C(=O)c1csc(Br)c1 | 12.3%
37 | CCOc1ccc2nc(CN3CCC(CNC(C)=O)C3)ccc2c1 (stereo not given) | -7.23%
38 | Cc1ccc(N2CCO[C@@H]3CN(Cc4cccc(C)n4)CC[C@@H]3C2)nn1 | 7.67%
39 | CC(C)c1nc2n(n1)CC(NCc1nnc(C(C)C)o1)CC2 (stereo not given) | -4.13%
40 | CCN(CC)C(=O)CSc1ccc(C(F)(F)F)cn1 | 12.7%
41 | CN(C)CCn1ccnc1C1CCCN(c2cc(N)ncn2)C1 (stereo not given) | -7.76%
42 | CCc1noc(C)c1C(=O)N1CCCC(n2nc(C)nc2C)C1 (stereo not given) | -7.01%
43 | c1ccc2nc(CN3CCCC3c3noc(C4CC4)n3)ccc2c1 (stereo not given) | -5.48%
44 | CN(Cc1nnn(CC2CC2)n1)C(=O)c1ccccc1 | 0.889%

Row | Structure (SMILES) | cytotoxicity at 10 µM
45 | CN1[C@@H](c2ccccc2)[C@@H](C(=O)NCc2ccncc2)C[C@@]1(C)C(=O)O | -40.6%
46 | CNC(=O)C1CCCCN1C(=O)c1csc(-c2ccccc2)n1 (stereo not given) | 2%
47 | CCC(CC)C(=O)N1CCOC2(CNC2)C1 | -0.184%
48 | CN(C)C(=O)CCNC(=O)Nc1cccc(Cl)c1-n1cccn1 | 0.399%
49 | CCOc1ccc(CN2CCc3nc4ccsc4c(=O)n3CC2)cc1 | -6.74%
50 | Cc1ccccc1C(=O)N1CCO[C@H]2[C@H](OCCN(C)C)CC[C@@H]21 | -2.95%
51 | O=C(CCc1cn[nH]c1)N1C[C@@H](CN2CCCCCC2)[C@@H](CO)C1 | 2.62%
52 | O=C(CCCOCc1ccccc1)N1CCCC(n2cncn2)C1 (stereo not given) | -17.5%
53 | CN(C)S(=O)(=O)N1CCN(CC2CCOc3ccccc3C2)CC1 (stereo not given) | -0.529%
54 | Cc1nn(C)c(C)c1CN(C)C(=O)c1cc(NC(=O)C2CC2)n(C)n1 | 3.38%
55 | O=C(c1ncccn1)N1CCC[C@]2(C[C@@H](OCC3CC3)CO2)C1 | -89.7%
56 | COc1cc2nc3n(c(=O)c2cc1OC)CCN(C(C)=O)CC3 | -2.65%
57 | CCc1nc2n(n1)CC(NCc1noc(-c3ccccc3)n1)CC2 (stereo not given) | -10.6%
58 | CC1CN(C)CCN1C(=O)c1cnc2onc(CC(C)(C)C)c2c1 (stereo not given) | -1.6%
59 | Cc1cccc(CN2C(=O)CC[C@@H]3[C@H]2CCN3CC2CCOCC2)n1 | 5.89%
60 | NC(=O)C1CCN(c2ncc(-c3cnccn3)c([C@H]3CCCO3)n2)CC1 | -0.24%
61 | CCN1CC2(CCC1=O)CCN(c1ccc(C(C)=O)cn1)CC2 | -8.63%
62 | CCC(=O)NC(CC)c1ccccc1C (stereo not given) | 5.14%
63 | Cc1cc(N2CCC(N(C)Cc3cccnc3)C2=O)n(C)n1 (stereo not given) | -9.98%
64 | CC(=O)N1CCC2(CCCN(C(=O)c3ccc(Cl)c(C(F)(F)F)c3)C2)C1 (stereo not given) | -81.8%
65 | Cc1noc(C(C)N(C)CC(=O)NCCc2ccc(Cl)cc2)n1 (stereo not given) | 10.3%
66 | Cc1nccn1-c1cc(CNC(=O)CCC2CCCO2)ccn1 (stereo not given) | -3.09%

Row | Structure (SMILES) | cytotoxicity at 10 µM
67 | O=C1[C@H]2CN(C3CCOCC3)C[C@H]2CN1Cc1ccncc1 | -124%
68 | COc1ncnc2c1CCN(C(=O)NCc1cccc(F)c1)CC2 | -7.27%
69 | c1cncc(-c2nccc(CN3CCCC3)n2)c1 | 2.34%
70 | CN1CCN(Cc2ccc(-c3ccc4[nH]ccc4c3)nc2)CC1 | -9.17%
71 | CC(C)c1ccc(CNC(C)c2ccc(S(C)(=O)=O)cc2)cc1 (stereo not given) | 13.9%
72 | CCn1ccnc1CN1CCN(c2ncnc3ccsc23)CC1C (stereo not given) | 3.04%
73 | CCCS(=O)(=O)N1CCN(C(=O)CO)CC1 | -1.96%
74 | COc1c(C2CCCN2C(=O)c2cc(C)on2)c(C)nn1C (stereo not given) | 0.407%
75 | CC(NC1CCN(C(=O)C2CCCCC2)CC1)c1nccs1 (stereo not given) | -4.22%
76 | COc1cc(C(=O)N(CCC#N)Cc2ccccn2)cc(OC)c1C | -15.1%
77 | Cc1ccnn1CCN1CCCC2(CCC(=O)N(C3CCCC3)C2)C1 (stereo not given) | 5.93%
78 | CCN(CC)C(=O)CN1CCCC1C(=O)N(C)C (stereo not given) | 12.5%
79 | CC(C)=CCN1CC2(CCN(Cc3c(F)cccc3F)CC2)CC1=O | -17%
80 | Cc1noc(C)c1CN1CCCC2(C1)CN(Cc1nccn1C)CCO2 (stereo not given) | 7.69%
81 | Cc1cccc(C(=O)N2CCc3ncnc(C4CCOC4)c3CC2)n1 (stereo not given) | -69.8%
82 | O=C(NCCc1nc(-c2ccccn2)no1)c1ccc(C2CCCO2)s1 (stereo not given) | 5.65%
83 | CC1CCC2(CC1)NC(=O)c1cc(Br)ccc1-n1nnnc12 (stereo not given) | 10.1%
84 | CCn1nc(C)c(C(C)NC(=O)c2cccc(NCC(=O)O)c2)c1C (stereo not given) | 3.04%
85 | O=C(CC(SC1CCCCC1)C(=O)O)c1ccc(Cl)cc1 (stereo not given) | 3.16%
86 | COc1ccc(-c2cnc(N)nc2C2CCCNC2)cc1 (stereo not given) | -1.51%
87 | c1csc(-c2nc(CNCCn3cccn3)cs2)c1 | -7.36%
88 | CCn1cc(CN(C)S(=O)(=O)c2ccc(NC(C)=O)cc2)cn1 | 9.22%

Row | Structure (SMILES) | cytotoxicity at 10 µM
89 | Cc1cccc(-c2noc(Cn3nc(C(N)=O)ccc3=O)n2)c1 | -1.15%
90 | CCc1nc2ccccc2c(=O)n1CC1(O)CCN(C(=O)COC)CC1 | -2.76%
91 | CCC1CN(c2cnn(C)c(=O)c2Cl)CCO1 (stereo not given) | -1.26%
92 | CS(=O)(=O)N1CC[C@H](c2nc3ccc(C(F)(F)F)cc3[nH]2)C1 | 0.0915%
93 | Cc1cnn(CC2CCCN2CC(=O)Nc2nncs2)c1 (stereo not given) | -2.03%
94 | Cn1ncc(N2CCOC(CCNC(=O)N3CCCCC3)C2)cc1=O (stereo not given) | -1.25%
95 | Cc1ccc(N2CCN(Cc3ccccc3)C3(CCNCC3)C2=O)cn1 | 12.1%
96 | O=C(Nc1ccc(F)cc1)C1CNCCN1C(=O)CC1CCCCC1 (stereo not given) | 7.01%
97 | CC(C)CN(CC(F)(F)F)S(=O)(=O)c1cc(C(N)=O)n(C)c1 | -3.22%
98 | CCOC(=O)c1c(NC(=O)C2CCN(C(C)=O)CC2)sc(C)c1CC | 10.9%
99 | COCc1ncn2c1CN(S(=O)(=O)c1cccs1)CCC2 | 6.82%
100 | COCc1cc(N(C)Cc2ccccn2)nc(C(C)(C)C)n1 | 12.1%
101 | CC(C)N(C)Cc1nnc2n1CCCN(c1ncccn1)C2 | 3.24%
102 | Cc1ccc(N2CCO[C@H]3CN(Cc4cc(C)on4)CC[C@H]3C2=O)cn1 | -72.2%
103 | O=C(c1ccoc1)N1CCCC1C1CCN(Cc2ccccc2)CC1 (stereo not given) | -10.6%
104 | CCS(=O)(=O)NCC(=O)Nc1cc(CC(C)(C)C)n[nH]1 | 5.01%
105 | COc1ccccc1-c1ncc(CN2CCC3(CCN(C)C3)CC2)cn1 | 3.92%
106 | Fc1ccccc1OCCN1CCCCC1Cn1cncn1 (stereo not given) | -18.9%
107 | CS(=O)(=O)c1cncnc1C1CCCN(C(=O)Cc2ccccc2F)C1 (stereo not given) | 2.72%
108 | c1cncc(OC[C@@]23CCC[C@@H]2CN(C2CCOCC2)C3)c1 | -0.0916%
109 | CCOCC(=O)N1CCC[C@]2(C[C@@H](OCc3ccncc3)CO2)C1 | 14.5%
110 | O=C(c1ccc2[nH]ccc2c1)N1Cc2nc(CN3CCCCC3)oc2C1 | 9.58%
